Converted amounts (≈) assume the structure as drawn. The source made the active and inactive calls. No cut-off for these calls is given here.
Tests used:
[1] = Cytotoxicity against human 23132/87 cells assessed as cell viability at 10 uM after 48 hrs by MTT assay; type: functional; conditions: 23132-87, 48 h, read-out: Activity
Outline: (§1)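 Cells were seeded at 3.10³–5.10³ per well in RPMI 1640 with 10% FBS, 4 mM L-glutamine and penicillin/streptomycin, then held 24 h at 37 °C under 5% CO₂. Ligands (DMSO, final 0.5% v/v) were added at 0.1–100 for 24 or 48 h. MTT was added for 4 h and dissolved in 50% DMF/5% SDS. A570 was read, and cytotoxicity was calculated as 100×(OD treated/OD untreated).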

Bacillus cereus [2] = experiment: Antibacterial activity against Bacillus cereus ATCC 7064 after 24 hrs by agar disk diffusion assay; type: functional
Outline: (§2)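 Disk diffusion with sterile 6 mm discs loaded with DMSO solutions of the test agents and placed on inoculated agar. Bacteria were pre-grown in Nutrient Broth at 30 °C for 24 h, and plates were incubated at 35 °C for 24 h. Each plate carried a reference antibiotic disc matched to the organism, and a DMSO-only solvent control was run.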

Pseudomonas aeruginosa [3] = experiment: Antibacterial activity against Pseudomonas aeruginosa ATCC 27853 after 24 hrs by agar disk diffusion assay; type: functional; outline: as §2
Proteus vulgaris [4] = experiment: Antibacterial activity against Proteus vulgaris ATCC 8427 after 24 hrs by agar disk diffusion assay; type: functional; outline: as §2
Proteus vulgaris [5] = experiment: Antibacterial activity against Proteus vulgaris ATCC 8427 after 24 hrs by broth micro dilution method; type: functional; conditions: ATCC 8427, 24 h
23132-87 [6] = experiment: Induction of apoptosis in human 23132/87 cells assessed as change in nuclear appearance at 100 uM after 24 hrs by hoechst nuclear staining; type: functional, cell-based
Outline: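 Cells grown in 6-well plates were treated for 24 h, washed three times in PBS and fixed in ice-cold methanol for 10 min. They were stained with Hoechst 33258 for 5 min, destained in double-distilled water for 5 min and examined by fluorescence microscopy. Untreated and DMSO-treated cells served as controls.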

A549 = experiment: Cytotoxicity against human A549 cells assessed as cell viability at 10 uM after 48 hrs by MTT assay; type: functional; conditions: A549, 48 h, read-out: Activity; outline: as §1
23132-87 [7] = experiment: Induction of apoptosis in human 23132/87 cells assessed as DNA fragmentation at 100 uM after 24 hrs by DNA fragmentation assay; type: functional, cell-based
Outline: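 10 × 10⁴ cells were seeded in 6-well plates and treated with ligand for 24 h. Cells were then collected and washed in PBS, and DNA was extracted with a kit. Extracts were run on 1.5% agarose alongside a 100 bp marker, an untreated control and DMSO-treated controls, and ladders were visualized under UV.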

Kluyveromyces marxianus = experiment: Antifungal activity against Kluyveromyces fragilis NRRL 2415 after 72 hrs by agar disk diffusion assay; type: functional
Outline: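 Sterile 6 mm paper discs were loaded with ligand solution freshly prepared in DMSO and placed on inoculated agar. The inoculum came from broth cultures: bacteria in Nutrient Broth at 30 °C for 24 h, yeasts in Malt Extract Broth for 48 h. Plates were incubated at 35 °C for 24 h (bacteria) or 25 °C for 72 h (yeasts). A DMSO solvent control and a reference antibiotic disc were included on each plate.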

[8] = Cytotoxicity against human 23132/87 cells assessed as cell viability at 100 uM after 24 hrs by MTT assay; type: functional; conditions: 23132-87, 24 h, read-out: Activity; outline: as §1
Bacillus cereus [9] = experiment: Antibacterial activity against Bacillus cereus ATCC 7064 after 24 hrs by broth micro dilution method; type: functional; conditions: ATCC 7064, 24 h
Klebsiella pneumoniae = experiment: Antibacterial activity against Klebsiella pneumoniae UC57 after 24 hrs by broth micro dilution method; type: functional; conditions: UC57, 24 h
[10] = Cytotoxicity against human 23132/87 cells assessed as cell viability at 1 uM after 24 hrs by MTT assay; type: functional; conditions: 23132-87, 24 h, read-out: Activity; outline: as §1
Pseudomonas aeruginosa [11] = experiment: Antibacterial activity against Pseudomonas aeruginosa ATCC 27853 after 24 hrs by broth micro dilution method; type: functional; conditions: ATCC 27853, 24 h
Escherichia coli = experiment: Antibacterial activity against Escherichia coli ATCC 11230 after 24 hrs by broth micro dilution method; type: functional; conditions: ATCC 11230, 24 h

| MIC (Proteus vulgaris [5]) [µg/mL] | MIC (Bacillus cereus [9]) [µg/mL] | MIC (Klebsiella pneumoniae) [µg/mL] | MIC (Pseudomonas aeruginosa [11]) [µg/mL] | MIC (Escherichia coli) [µg/mL] | SMILES | viability at 10 µM [1] [%] | inhibition zone (IZ) (Bacillus cereus [2]) [mm] | inhibition zone (IZ) (Pseudomonas aeruginosa [3]) [mm] | inhibition zone (IZ) (Proteus vulgaris [4]) [mm] | Activity (23132-87 [6]) | viability at 10 µM (A549) [%] | Activity (23132-87 [7]) | inhibition zone (IZ) (Kluyveromyces marxianus) [mm] | viability at 100 µM [8] [%] | viability at 1 µM [10] [%] |
| --- | --- | --- | --- | --- | --- | --- | --- | --- | --- | --- | --- | --- | --- | --- | --- |
| 25 (≈ 37.5 µM) | 3.12 (≈ 4.69 µM) | 6.25 (≈ 9.37 µM) | 25 (≈ 37.5 µM) | 25 (≈ 37.5 µM) | O=C1CSSCC(=O)Nc2nc(nc(-c3ccccc3)n2)NC(=O)CSSCC(=O)Nc2nc(nc(-c3ccccc3)n2)N1 | > 86 | 17 | 11 | 11 | inactive | > 86 | inactive | 19 | > 86 | > 86 |
| 12.5 (≈ 17.3 µM) | 6.25 (≈ 8.65 µM) | 6.25 (≈ 8.65 µM) | 25 (≈ 34.6 µM) | 25 (≈ 34.6 µM) | O=C1CCSSCCC(=O)Nc2nc(nc(-c3ccccc3)n2)NC(=O)CCSSCCC(=O)Nc2nc(nc(-c3ccccc3)n2)N1 | > 86 | 15 | 11 | 13 | inactive | > 86 | inactive | 21 | > 86 | > 86 |
| 12.5 (≈ 20.7 µM) | 6.25 (≈ 10.4 µM) | 12.5 (≈ 20.7 µM) | 50 (≈ 83 µM) | 25 (≈ 41.5 µM) | O=C1CSCC(=O)Nc2nc(nc(-c3ccccc3)n2)NC(=O)CSCC(=O)Nc2nc(nc(-c3ccccc3)n2)N1 | > 86 | 14 | 9 | 12 | inactive | > 86 | inactive | 15 | > 86 | > 86 |
| 25 (≈ 37.9 µM) | 12.5 (≈ 19 µM) | 12.5 (≈ 19 µM) | 25 (≈ 37.9 µM) | 25 (≈ 37.9 µM) | O=C1CCSCCC(=O)Nc2nc(nc(-c3ccccc3)n2)NC(=O)CCSCCC(=O)Nc2nc(nc(-c3ccccc3)n2)N1 | > 86 | 13 | 11 | 11 | inactive | > 86 | inactive | 16 | > 86 | > 86 |

Reference: ChEMBL document CHEMBL1156002, “Synthesis, Raman, FT-IR, NMR spectroscopic characterization, antimicrobial activity, cytotoxicity and DNA binding of new mixed aza-oxo-thia macrocyclic compounds” (2009)
